Laboratory results from paper PMC2223369 (The Journal of General Physiology, 1999).

Key:
[1] = system: alpha subunit of type IIA sodium channels; test: Use-dependent block, conditioning pulse protocol; assay type: cell-based, rat; conditions: for use-dependent block, conditioning pulse protocol (in words): Fig. 5 and 6; for use-dependent block at 200 mV: wild-type channels, conditioning pulses to 200 mV
[2] = system: alpha subunit of type IIA sodium channels; test: Fast peptide block of LqTx-modified sodium channels, whole-cell patch clamp; assay type: cell-based, rat; conditions: 100 nM LqTx; for k b(0 mV), blocking rate / k u(0 mV), unblocking rate: 1 mM peptide, SEM; for k b(0 mV), blocking rate: calculated from τ and Fss by Eq. 2, mean ± SEM; for k u(0 mV), unblocking rate: calculated from τ and Fss by Eq. 3, mean ± SEM; for fraction of extrapolated peak sodium current unblocked at steady state / fast block of LqTx-modified sodium channels (in words): 1 mM peptide intracellular, 0 mV
Summary of the method: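 CHO cells stably expressing the channel alpha subunit, recorded 24 h after subculture; whole-cell patch clamp at 22–25°C. Pipette carries 1 mM test peptide, and recording starts about 20 min after break-in. LqTx-modified currents are elicited by steps from −80 mV to 0 mV. Decay is fit to a single exponential, with Fss = B/(A+B). kb and ku come from τ and Fss.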

sodium channels = conditions: ref Eaholtz et al., cited from earlier work
[3] = system: alpha subunit of type IIA sodium channels; test: Recovery from fast block, two-pulse voltage protocol; assay type: cell-based, rat; conditions: for time constant of recovery from fast block at −80 mV: interpulse −80 mV, mean ± SEM, n = 5
Summary of the method: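 CHO cells stably expressing the channel alpha subunit, under whole-cell clamp at 22–25°C with 1 mM test peptide in the pipette; channels LqTx-modified. Two 0-mV test pulses give the ratio I2/I1. The protocol is repeated 20× with the interpulse interval increased by Δt each time. Interpulse voltage is −80, −100, −120 or −140 mV. Recovery versus interval is fit to a single exponential for the time constant.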

[4] = 1 mM peptide, channels not modified by LqTx

Question: Which “use-dependent block, conditioning pulse protocol (in words)” value [1, 4] does the source give for NC(=O)[C@@H](N)Cc1ccccc1 [F-NH2, phenylalanine-amide] here?
Answer: The value was “not effective in use-dependent block”.

Question: For Ac-KIFMTK-NH2, which “k b(0 mV), blocking rate” value [2] is on record?
Answer: Its value is 2881 ± 263 s⁻¹.

Question: What about the “k u(0 mV), unblocking rate” value [2] of the same compound?
Answer: Its value is 731 ± 8 s⁻¹.

Question: What about the “use-dependent block, conditioning pulse protocol (in words)” value [1, 4] of the same compound?
Answer: Its value is “poor use-dependent blocker”.

Question: For DIFMK-NH2, which “use-dependent block, conditioning pulse protocol (in words)” value [1, 4] is on record?
Answer: Its value is “much less effective than ac-KIFMK-NH2”.

Question: Which “use-dependent block, conditioning pulse protocol (in words)” value [1, 4] does the source give for FM-NH2 here?
Answer: Its value is “not effective in use-dependent block”.

Question: For KIFM-NH2, which “fraction of extrapolated peak sodium current unblocked at steady state” value [2] is on record?
Answer: The value was 42%.

Question: What about the “k b(0 mV), blocking rate” value [2] of the same compound?
Answer: The value was 1751 ± 163 s⁻¹.

Question: And the “k u(0 mV), unblocking rate” value [2]?
Answer: Its value is 1283 ± 149 s⁻¹.

Question: What about the “use-dependent block, conditioning pulse protocol (in words)” value [1, 4] of the same compound?
Answer: The value was “substantial use-dependent block”.

Question: Which “fast block of LqTx-modified sodium channels (in words)” value [2] does the source give for KIFMT-NH2 here?
Answer: Its value is “rapidly blocked LqTx-modified sodium currents”.

Question: What about the “k u(0 mV), unblocking rate” value [2] of the same compound?
Answer: Its value is 386 ± 81 s⁻¹.

Question: And the “use-dependent block, conditioning pulse protocol (in words)” value [1, 4]?
Answer: Its value is “much less effective than ac-KIFMK-NH2”.

Question: For ac-DIFMT-NH2, which “fast block of LqTx-modified sodium channels (in words)” value [2] is on record?
Answer: Its value is “did not produce significant fast block”.

Question: What about the “use-dependent block, conditioning pulse protocol (in words)” value [1, 4] of the same compound?
Answer: The value was “no effect at all”.

Question: Which results are given for ac-KAFAK-NH2?
Answer: use-dependent block, conditioning pulse protocol (in words) [1, 4]: less effective; use-dependent block at 200 mV ([1]; 1 mM peptide): > 60%; fast block of sodium channels (in words) (sodium channels; 1994): did not produce fast block

Question: With ac-KIFMK-NH2 as the compound, how does the “fraction of extrapolated peak sodium current unblocked at steady state” value [2] read?
Answer: The value was 21%.

Question: What about the “k u(0 mV), unblocking rate” value [2] of the same compound?
Answer: Its value is 587 ± 40 s⁻¹.

Question: What about the “time constant of recovery from fast block at −80 mV” value ([3]; 1 mM peptide, LqTx-modified channels) of the same compound?
Answer: Its value is 0.9 ms.

Question: What about the “time constant of recovery from fast block at −80 mV” value ([3]; 1 mM peptide, LqTx-modified channels, SEM) of the same compound?
Answer: The value was 0.9 ± 0.3 ms.

Question: What about the “time constant of recovery from fast block at −100 mV” value ([3]; 1 mM peptide, LqTx-modified channels, interpulse −100 mV, n = 6) of the same compound?
Answer: Its value is 0.6 ± 0.1 ms.

Question: What about the “time constant of recovery from fast block at −120 mV” value ([3]; 1 mM peptide, LqTx-modified channels, interpulse −120 mV, n = 6) of the same compound?
Answer: Its value is 0.4 ± 0.1 ms.

Question: And the “time constant of recovery from fast block at −140 mV” value ([3]; 1 mM peptide, LqTx-modified channels, interpulse −140 mV, n = 4)?
Answer: Its value is 0.3 ± 0.1 ms.

Question: What about the “time at which recovery from fast block was half complete” value ([3]; −80 mV) of the same compound?
Answer: Its value is 0.9 ms.

Question: And the “fractional current (I12/I1) after 10 conditioning pulses to 200 mV, LqTx-modified channels” value ([1]; 1 mM peptide, 100 nM LqTx, n = 6, mean ± SEM, SEM)?
Answer: Its value is 0.03 ± 0.02.

Question: What about the “use-dependent block in the absence or presence of LqTx” value ([1]; 1.0 mM peptide, 200-mV conditioning pulses) of the same compound?
Answer: Its value is over 95%.

Question: And the “conditioning voltage of half-maximal use-dependent block” value ([1]; 1 mM peptide, channels not modified by LqTx, Fig. 5 A)?
Answer: Its value is “+125 mV”.

Question: What about the “use-dependent block with conditioning pulses more positive than 150 mV” value ([1]; 1.5 mM peptide, three cells, unmodified channels) of the same compound?
Answer: The value was about 100%.

Question: What about the “δ of use-dependent block” value ([1]; mean zδ divided by two (two positive charges)) of the same compound?
Answer: The value was 0.5.

Question: And the “time for half-maximal recovery from use-dependent block” value ([1]; −80 mV)?
Answer: Its value is “more than 90 s”.

Question: And the “δ value of fast block” value (sodium channels; voltage dependence of fast block, 1998)?
Answer: The value was 0.3.

Question: With ac-KIQMK-NH2 as the compound, how does the “use-dependent block, conditioning pulse protocol (in words)” value [1, 4] read?
Answer: The value was “did not produce significant block”.

Question: And the “fast block of sodium channels (in words)” value (sodium channels; 1994)?
Answer: Its value is “did not produce fast block”.

Question: What about the “use-dependent block (in words)” value (sodium channels; 1994) of the same compound?
Answer: The value was “ineffective in use-dependent block”.

Question: For ac-RIFMR-NH2, which “fast block of LqTx-modified sodium channels (in words)” value [2] is on record?
Answer: The value was “rapidly blocked LqTx-modified sodium currents”.

Question: And the “k u(0 mV), unblocking rate” value [2]?
Answer: The value was 222 ± 33 s⁻¹.

Question: And the “use-dependent block, conditioning pulse protocol (in words)” value [1, 4]?
Answer: Its value is “significantly more potent than ac-KIFMK-NH2”.

Question: What does the source list for cyclic KIFMK (head to tail)?
Answer: fast block of LqTx-modified sodium channels (in words) [2]: did not exhibit significant fast block; use-dependent block, conditioning pulse protocol (in words) [1, 4]: nearly as potent in use-dependent block as ac-KIFMK-NH2; use-dependent block at 200 mV ([1]; 1 mM peptide): ~100%
